ChEMBL document CHEMBL4257575, “Discovery of Novel Flavonoid Dimers To Reverse Multidrug Resistance Protein 1 (MRP1, ABCC1) Mediated Drug Resistance in Cancers Using a High Throughput Platform with "Click Chemistry"” (J Med Chem, 2018)

Each compound was assayed against Multidrug resistance-associated protein 1 (Homo sapiens, UniProt P33527) (assay: Inhibition of MRP1 in human 2008/MRP1 cells assessed as potentiation of doxorubicin-induced cytotoxicity by measuring cell survival at 2 uM after 5 days by MTS assay relative to control). Settings: 120 h.
Multidrug resistance-associated protein 1, sequence (P33527 whole entry): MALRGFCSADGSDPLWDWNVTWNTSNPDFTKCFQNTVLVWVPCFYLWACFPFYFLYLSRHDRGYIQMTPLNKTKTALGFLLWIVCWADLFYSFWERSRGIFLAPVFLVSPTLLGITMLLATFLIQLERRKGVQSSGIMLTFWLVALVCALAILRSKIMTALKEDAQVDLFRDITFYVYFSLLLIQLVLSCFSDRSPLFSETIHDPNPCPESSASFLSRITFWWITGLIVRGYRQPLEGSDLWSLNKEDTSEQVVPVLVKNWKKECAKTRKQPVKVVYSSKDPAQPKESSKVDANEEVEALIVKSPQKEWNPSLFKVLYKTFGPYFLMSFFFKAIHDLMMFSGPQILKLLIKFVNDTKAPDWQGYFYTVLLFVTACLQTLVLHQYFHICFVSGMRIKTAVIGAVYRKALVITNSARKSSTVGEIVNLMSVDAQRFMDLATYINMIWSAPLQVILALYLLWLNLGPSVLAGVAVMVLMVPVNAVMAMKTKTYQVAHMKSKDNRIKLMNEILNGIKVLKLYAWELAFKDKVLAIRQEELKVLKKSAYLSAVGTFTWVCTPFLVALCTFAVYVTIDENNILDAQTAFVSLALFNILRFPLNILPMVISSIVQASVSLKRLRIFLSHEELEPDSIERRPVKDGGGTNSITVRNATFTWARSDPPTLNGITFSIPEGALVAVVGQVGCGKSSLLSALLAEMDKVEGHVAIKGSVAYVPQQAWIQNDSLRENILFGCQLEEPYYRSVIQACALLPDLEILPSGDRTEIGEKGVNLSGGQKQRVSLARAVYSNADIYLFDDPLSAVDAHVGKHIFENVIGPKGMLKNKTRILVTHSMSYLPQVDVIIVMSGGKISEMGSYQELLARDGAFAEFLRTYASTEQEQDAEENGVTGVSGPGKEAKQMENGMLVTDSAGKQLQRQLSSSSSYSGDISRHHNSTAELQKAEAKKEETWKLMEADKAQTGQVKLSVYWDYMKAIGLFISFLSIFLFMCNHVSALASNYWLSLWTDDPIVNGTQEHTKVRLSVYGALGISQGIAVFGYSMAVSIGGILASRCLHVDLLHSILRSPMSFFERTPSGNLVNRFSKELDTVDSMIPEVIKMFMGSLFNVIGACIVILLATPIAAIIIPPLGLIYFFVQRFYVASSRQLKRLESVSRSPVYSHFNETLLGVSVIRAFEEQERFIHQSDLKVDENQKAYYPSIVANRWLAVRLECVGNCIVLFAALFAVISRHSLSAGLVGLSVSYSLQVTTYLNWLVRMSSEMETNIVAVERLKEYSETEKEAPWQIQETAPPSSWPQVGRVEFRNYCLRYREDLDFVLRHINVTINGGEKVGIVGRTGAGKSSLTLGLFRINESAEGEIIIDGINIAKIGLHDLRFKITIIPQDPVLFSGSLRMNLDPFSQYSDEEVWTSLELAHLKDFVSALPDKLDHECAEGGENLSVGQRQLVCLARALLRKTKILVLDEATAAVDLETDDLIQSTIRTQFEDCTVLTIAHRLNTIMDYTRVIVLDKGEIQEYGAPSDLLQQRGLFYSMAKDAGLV
Assay type: cell-based
Method in brief: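 2008/MRP1 cells (retroviral human MRP1 transfectant; RPMI 1640, 10% FBS) at 4,000 per well, with 100 nM doxorubicin plus crude, unpurified click products in DMSO: 2 µM in the primary screen, 1 µM in the secondary. Incubated 5 days at 37 °C. MTS/PMS added for 2 h at 37 °C, absorbance read at 490 nm. % survival is relative to wells without DOX or product. Run in triplicate, at least three experiments.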

| SMILES | Survival |
| --- | --- |
| COc1cccc(COc2c(-c3ccc(OCCCCc4cn(CCOCCOCCOc5ccc6c(=O)cc(-c7ccccc7)oc6c5)nn4)cc3)oc3ccccc3c2=O)c1 | 78% |
| O=c1cc(-c2ccc(OCCOCCOCCn3cc(CCCOc4ccc(-c5cc(=O)c6cc(F)ccc6o5)cc4)nn3)cc2)oc2ccccc12 | 79% |
| O=c1c(OCc2ccccc2)c(-c2cccc(OCCOCCn3cc(CN(Cc4cn(CCOCCOc5cccc(-c6oc7ccccc7c(=O)c6OCc6ccccc6)c5)nn4)Cc4cn(CCOCCOc5cccc(-c6oc7ccccc7c(=O)c6OCc6ccccc6)c5)nn4)nn3)c2)oc2ccccc12 | 91% |
| O=Cc1ccc(OCCCCc2cn(CCOCCOc3ccc(-c4cc(=O)c5cc(F)ccc5o4)cc3)nn2)cc1 | 78% |
| Cc1ccc(O)c(C(=O)/C=C/c2ccc(OCCCCc3cn(CCOCCOc4cccc(-c5oc6ccccc6c(=O)c5OCc5ccccc5)c4)nn3)cc2)c1 | 78% |
| O=c1cc(-c2ccc(OCCCc3cn(CCOCCOCCOc4ccc(-c5oc6ccccc6c(=O)c5OCc5ccccc5)cc4)nn3)cc2)oc2ccc(F)cc12 | 75% |
| COc1cccc(COc2c(-c3ccc(OCCCCc4cn(CCOc5cccc6c(=O)cc(-c7ccccc7)oc56)nn4)cc3)oc3ccccc3c2=O)c1 | 51% |
| O=c1[nH]c(-c2ccc(OCCCc3cn(CCOCCOc4cccc(-c5oc6ccccc6c(=O)c5OCc5ccccc5)c4)nn3)cc2)nc2ccccc12 | 67% |
| O=c1c(OCc2ccccc2)c(-c2ccc(OCCOCCn3cc(CN(Cc4ccccc4)Cc4cn(CCOCCOc5ccc(-c6oc7ccccc7c(=O)c6OCc6ccccc6)cc5)nn4)nn3)cc2)oc2ccccc12 | 62% |
| CCc1ccc(O)c(C(=O)/C=C/c2ccc(OCCCCc3cn(CCOCCOc4ccc5c(=O)cc(-c6ccccc6)oc5c4)nn3)cc2)c1 | 68% |
| Cc1ccc(O)c(C(=O)/C=C/c2ccc(OCCCCc3cn(CCOc4cccc5c(=O)cc(-c6ccccc6)oc45)nn3)cc2)c1 | 77% |
| COc1cccc(COc2c(-c3ccc(OCCOCCn4cc(CCCCOc5ccc(/C=C/C(=O)c6cc(C)ccc6O)cc5)nn4)cc3)oc3ccccc3c2=O)c1 | 75% |
| O=c1cc(-c2ccccc2)oc2cc(OCCOCCn3cc(CCCOc4ccc(-c5cc(=O)c6cc(F)ccc6o5)cc4)nn3)ccc12 | 111% |
| C#CCN(CCOc1ccc2c(=O)cc(-c3ccccc3)oc2c1)Cc1ccccc1 | 86% |
| [N-]=[N+]=NCCOCCOCCOc1ccc2c(=O)cc(-c3ccccc3)oc2c1 | 90% |
| O=c1c(OCc2ccccc2)c(-c2ccc(OCCOCCOCCn3cc(-c4ccc(-c5cn(CCOCCOCCOc6ccc(-c7oc8ccccc8c(=O)c7OCc7ccccc7)cc6)nn5)cc4)nn3)cc2)oc2ccccc12 | 86% |
| Cc1ccc2oc(-c3ccc(OCCOCCOCCn4cc(CCCCOc5ccc(/C=C/C(=O)c6ccc(F)cc6O)cc5)nn4)cc3)cc(=O)c2c1 | 63% |
| C#CCN(CC#C)Cc1ccccc1 | 81% |
| O=c1cc(-c2ccc(OCCOCCOCCn3cc(CNc4ccccc4)nn3)cc2)oc2ccccc12 | 88% |
| O=C(/C=C/c1ccc(OCCCCc2cn(CCOCCOCCOc3ccc(-c4cc(=O)c5cc(F)ccc5o4)cc3)nn2)cc1)c1ccccc1O | 56% |

| SMILES | Survival |
| --- | --- |
| O=Cc1ccc(OCCCCc2cn(CCOc3cccc4c(=O)cc(-c5ccccc5)oc34)nn2)cc1 | 83% |
| COc1cccc(COc2c(-c3ccc(OCCOCCn4cc(CCCCOc5ccc6c(=O)cc(-c7ccccc7)oc6c5)nn4)cc3)oc3ccccc3c2=O)c1 | 86% |
| O=C(/C=C/c1ccc(OCCCCc2cn(CCOCCOc3ccc4c(=O)cc(-c5ccccc5)oc4c3)nn2)cc1)c1ccc(F)cc1O | 64% |
| O=Cc1ccc(OCCCCc2cn(CCOCCOc3cccc(-c4oc5ccccc5c(=O)c4OCc4ccccc4)c3)nn2)cc1 | 82% |
| O=Cc1ccc(OCCCCc2cn(CCOCCOCCOc3ccc(-c4oc5ccccc5c(=O)c4OCc4ccccc4)cc3)nn2)cc1 | 75% |
| O=c1cc(-c2ccc(OCCOCCn3cc(-c4cccc(-c5cn(CCOCCOc6ccc(-c7cc(=O)c8cc(F)ccc8o7)cc6)nn5)c4)nn3)cc2)oc2ccc(F)cc12 | 74% |
| O=c1[nH]c(-c2ccc(OCCCc3cn(CCOc4cccc5c(=O)cc(-c6ccccc6)oc45)nn3)cc2)nc2ccccc12 | 67% |
| O=Cc1ccc(OCCCCc2cn(CCOCCOc3ccc4c(=O)cc(-c5ccccc5)oc4c3)nn2)cc1 | 82% |
| COc1cccc(COc2c(-c3ccc(OCCOCCn4cc(CN(Cc5cn(CCOCCOc6ccc(-c7oc8ccccc8c(=O)c7OCc7cccc(OC)c7)cc6)nn5)Cc5cn(CCOCCOc6ccc(-c7oc8ccccc8c(=O)c7OCc7cccc(OC)c7)cc6)nn5)nn4)cc3)oc3ccccc3c2=O)c1 | 86% |
| Cc1ccc2oc(-c3ccc(OCCOCCOCCn4cc(-c5ccc(-c6cn(CCOCCOCCOc7ccc(-c8cc(=O)c9cc(C)ccc9o8)cc7)nn6)cc5)nn4)cc3)cc(=O)c2c1 | 74% |
| O=c1cc(-c2ccc(OCCOCCOCCn3cc(COCCOc4ccc5c(=O)cc(-c6ccccc6)oc5c4)nn3)cc2)oc2ccccc12 | 59% |
| CCc1ccc(O)c(C(=O)/C=C/c2ccc(OCCCCc3cn(CCOCCOCCOc4ccc5c(=O)cc(-c6ccccc6)oc5c4)nn3)cc2)c1 | 79% |
| CCc1ccc(O)c(C(=O)/C=C/c2ccc(OCCCCc3cn(CCOCCOc4cccc(-c5oc6ccccc6c(=O)c5OCc5ccccc5)c4)nn3)cc2)c1 | 85% |
| O=c1cc(-c2ccccc2)oc2cc(OCCCc3cn(CCOCCOc4cccc(-c5oc6ccccc6c(=O)c5OCc5ccccc5)c4)nn3)ccc12 | 65% |
| O=c1cc(-c2ccccc2)oc2cc(OCCCCc3cn(CCOCCOCCOc4ccc(-c5oc6ccccc6c(=O)c5OCc5ccccc5)cc4)nn3)ccc12 | 63% |
| Cc1ccc(C(=O)/C=C/c2ccc(OCCCCc3cn(CCOCCOc4ccc(-c5oc6ccccc6c(=O)c5OCc5ccccc5)cc4)nn3)cc2)c(O)c1 | 66% |
| COCOc1cc(OCc2ccccc2)c2c(=O)cc(-c3ccc(OCCCc4cn(CCOCCOc5cccc(-c6oc7ccccc7c(=O)c6OCc6ccccc6)c5)nn4)cc3)oc2c1 | 74% |
| O=c1c(OCc2ccccc2)c(-c2cccc(OCCOCCn3cc(-c4ccc(-c5cn(CCOCCOc6cccc(-c7oc8ccccc8c(=O)c7OCc7ccccc7)c6)nn5)cc4)nn3)c2)oc2ccccc12 | 82% |
| [N-]=[N+]=NCCOCCOCCOc1ccc(-c2cc(=O)c3ccccc3o2)cc1 | 85% |
| COc1cccc(COc2c(-c3ccc(OCCCCc4cn(CCOCCOCCOc5ccc(-c6cc(=O)c7ccccc7o6)cc5)nn4)cc3)oc3ccccc3c2=O)c1 | 58% |

| SMILES | Survival |
| --- | --- |
| Cc1ccc2oc(-c3ccc(OCCOCCOCCn4cc(-c5cccc(-c6cn(CCOCCOCCOc7ccc(-c8cc(=O)c9cc(C)ccc9o8)cc7)nn6)c5)nn4)cc3)cc(=O)c2c1 | 77% |
| COCOc1cc(OCc2ccccc2)c2c(=O)cc(-c3ccc(OCCCc4cn(CCOCCOCCOc5ccc6c(=O)cc(-c7ccccc7)oc6c5)nn4)cc3)oc2c1 | 76% |
| O=C(/C=C/c1ccc(OCCCCc2cn(CCOCCOc3ccc(-c4oc5ccccc5c(=O)c4OCc4ccccc4)cc3)nn2)cc1)c1ccccc1O | 72% |
| COc1cccc(COc2c(-c3ccc(OCCOCCn4cc(-c5cccc(-c6cn(CCOCCOc7ccc(-c8oc9ccccc9c(=O)c8OCc8cccc(OC)c8)cc7)nn6)c5)nn4)cc3)oc3ccccc3c2=O)c1 | 82% |
| O=c1c(OCc2ccccc2)c(-c2cccc(OCCOCCn3cc(CN(Cc4ccccc4)Cc4cn(CCOCCOc5cccc(-c6oc7ccccc7c(=O)c6OCc6ccccc6)c5)nn4)nn3)c2)oc2ccccc12 | 87% |
| CCc1ccc(O)c(C(=O)/C=C/c2ccc(OCCCCc3cn(CCOCCOCCOc4ccc(-c5cc(=O)c6ccccc6o5)cc4)nn3)cc2)c1 | 60% |
| O=c1cc(-c2ccccc2)oc2cc(OCCOCCOCCn3cc(CN4CCN(Cc5cn(CCOCCOCCOc6ccc7c(=O)cc(-c8ccccc8)oc7c6)nn5)CC4)nn3)ccc12 | 89% |
| O=C(/C=C/c1ccc(OCCCCc2cn(CCOCCOc3ccc(-c4cc(=O)c5cc(F)ccc5o4)cc3)nn2)cc1)c1ccccc1O | 72% |
| O=c1cc(-c2ccccc2)oc2cc(OCCOCCOCCn3cc(CN(Cc4ccccc4)Cc4cn(CCOCCOCCOc5ccc6c(=O)cc(-c7ccccc7)oc6c5)nn4)nn3)ccc12 | 74% |
| [N-]=[N+]=NCCOCCOc1ccc(-c2cc(=O)c3cc(F)ccc3o2)cc1 | 90% |
| CN(CCN(C)Cc1cn(CCOCCOCCOc2ccc(-c3cc(=O)c4ccccc4o3)cc2)nn1)Cc1cn(CCOCCOCCOc2ccc(-c3cc(=O)c4ccccc4o3)cc2)nn1 | 71% |
| CCc1ccc(O)c(C(=O)/C=C/c2ccc(OCCCCc3cn(CCOCCOc4ccc(-c5oc6ccccc6c(=O)c5OCc5ccccc5)cc4)nn3)cc2)c1 | 69% |
| O=c1[nH]c(-c2ccc(OCCCc3cn(CCOCCOCCOc4ccc(-c5cc(=O)c6ccccc6o5)cc4)nn3)cc2)nc2ccccc12 | 76% |
| O=c1cc(-c2ccc(OCCCc3cn(CCOCCOCCOc4ccc(-c5cc(=O)c6cc(F)ccc6o5)cc4)nn3)cc2)oc2ccc(F)cc12 | 76% |
| O=c1cc(-c2ccc(OCCOCCn3cc(-c4ccc(-c5cn(CCOCCOc6ccc(-c7cc(=O)c8ccccc8o7)cc6)nn5)cc4)nn3)cc2)oc2ccccc12 | 81% |
| O=c1cc(-c2ccc(OCCCc3cn(CCOCCOCCOc4ccc(-c5cc(=O)c6ccccc6o5)cc4)nn3)cc2)oc2ccccc12 | 56% |
| C#Cc1ccc(C#C)cc1 | 86% |
| COc1cccc(COc2c(-c3ccc(OCCCCc4cn(CCOCCOc5ccc(-c6oc7ccccc7c(=O)c6OCc6cccc(OC)c6)cc5)nn4)cc3)oc3ccccc3c2=O)c1 | 57% |
| O=c1cc(-c2ccccc2)oc2cc(OCCOCCn3cc(CNc4ccccc4)nn3)ccc12 | 88% |
| COc1cccc(COc2c(-c3ccc(OCCOCCn4cc(CCCOc5ccc(-c6cc(=O)c7ccc(F)cc7o6)cc5)nn4)cc3)oc3ccccc3c2=O)c1 | 61% |
